What was measured:
MS2 coat protein [1] = assay: apparent Kd, MS2 coat protein; higher = weaker binding; RNA-MaP array; theophylline 2 mM where present
Summary of the method: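 SNAP-549-labelled MS2 coat protein, doubled from 0.7 or 1.5 nM to 3 µM, was titrated over designs transcribed by stalled E. coli RNA polymerase on Illumina sequencing-chip clusters. Titrations were run without and then with constant ligand in 100 mM Tris-HCl pH 7.5, 80 mM KCl, 4 mM MgCl2, BSA, DTT, yeast tRNA and Tween-20. The apparent Kd is the median of filtered per-cluster fits to green signal normalised to red-channel RNA signal and control-cluster median Fmax.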

MS2 coat protein [2] = assay: apparent Kd, MS2 coat protein; higher = weaker binding; RNA-MaP array
Summary of the method: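 Designed RNAs were transcribed on an Illumina sequencing chip from sequenced DNA templates. They were incubated at room temperature with fluorescently labeled MS2 coat protein at 1.5 nM to 3 μM, for 0.8–1.5 h at the lowest to 10–20 min at the highest concentrations, in Tris-HCl pH 7.5 buffer with KCl, MgCl2, BSA, DTT, tRNA and Tween20, with or without input ligand. Apparent Kd is the median of per-cluster binding-curve fits. Designs measured on fewer than 10 clusters were excluded.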

[3] = designed as: ON switch for theophylline, no ligand
[4] = ligand present: theophylline, designed as: ON switch for theophylline
[5] = designed as: OFF switch for theophylline, no ligand
[6] = ligand present: theophylline, designed as: OFF switch for theophylline
[7] = designed as: OFF switch for flavin mononucleotide, no ligand
[8] = ligand present: flavin mononucleotide, designed as: OFF switch for flavin mononucleotide
[9] = designed as: ON switch for flavin mononucleotide, no ligand
[10] = ligand present: flavin mononucleotide, designed as: ON switch for flavin mononucleotide

Sequence: GGUGAUCCGUGCUGCCGGAUCAUCGGUGAUACCAGCAUCGAAAGAUGCCCUUGGCAGCACCAACAUGAGGAUCACCCAUGUAAUA
- apparent Kd (MS2 coat protein [1]; [3]): 206 nM
- apparent Kd (MS2 coat protein [1]; [4]): 73.4 nM

Sequence: ACAUGAGGAUCACCCAUGUCACGGCACGAUACCAGCUGAUCCGGUGGCCCUUGGCAGCGUGACGUUUGGUCCCGCGGAUGACACG
- apparent Kd (MS2 coat protein [1]; [3]): 134 nM
- apparent Kd (MS2 coat protein [1]; [4]): 43 nM

Sequence: AUCGCACCUGGUGAUACCAGCGUUUGCUCGCGACAUGAGGAUCACCCAUGUGGCCAGUGAUGCCCUUGGCAGCAUGGUCGGUGCA
- apparent Kd (MS2 coat protein [1]; [3]): 317 nM
- apparent Kd (MS2 coat protein [1]; [4]): 45.4 nM

Sequence: GCAUGUGGAGUCUUACUAGAGAGGACAGAUACCAGUAAGAUGUGAUACCCUUGGCAGCUGCGAUUUACAUGAGGAUCACCCAUGU
- apparent Kd (MS2 coat protein [1]; [5]): 21.5 nM
- apparent Kd (MS2 coat protein [1]; [6]): 24.2 nM

Sequence: UUUGAGAUAACAGAUACCAGCGUGUUAUAAAACAUGAGGAUCACCCAUGUAGUGAUCAAGCGCCCUUGGCAGCUGGUAUUUUAGG
- apparent Kd (MS2 coat protein [1]; [3]): 95.2 nM
- apparent Kd (MS2 coat protein [1]; [4]): 210 nM

Sequence: ACCUCACUCUCUGAUACCAGCUAAUAACAUGAGGAUCACCCAUGUCAGACUUGUAUUGAUAGCCCUUGGCAGCAGAGGUAACUGC
- apparent Kd (MS2 coat protein [1]; [5]): 9.39 nM
- apparent Kd (MS2 coat protein [1]; [6]): 11.3 nM

Sequence: ACGACAUGAGGAUCACCCAUGUAAGGUGAUACCAGACGAAGUAAUGUCCCUUGGCAGCACACGCAUAGUUGCGAUUAUUGUACGA
- apparent Kd (MS2 coat protein [1]; [3]): 533 nM
- apparent Kd (MS2 coat protein [1]; [4]): 137 nM

Sequence: CUAAUGGAAGGAUAUACAUGAGGAUCACCCAUGUUUAAGUGAUUAGCGAAUUGUCAACGUAGAAGGUCCAAUUA
- apparent Kd (MS2 coat protein [2]; [7]): 42.6 nM
- apparent Kd (MS2 coat protein [2]; [8]): 84.3 nM

Sequence: UUGUGUACUCGAGGAUAUAAUGGACUACAUGAGGAUCACCCAUGUAUACGCCCACAGAGCGUCUUUUAGAAGGCGACGCAUCAU
- apparent Kd (MS2 coat protein [2]; [9]): 8.4 nM
- apparent Kd (MS2 coat protein [2]; [10]): 7.85 nM

Sequence: CCGAACACUUAGAAGGAUUUAAUCUAUAAUUGAAUAGGAUAUAAGGCCUUACGUGCGAAUGAACACAUGAGGAUCACCCAUGUA
- apparent Kd (MS2 coat protein [2]; [7]): 15.1 nM
- apparent Kd (MS2 coat protein [2]; [8]): 12.6 nM

Sequence: AAAACUUAUCAGAAGGAACGCACUCAACCGUUGUUAGGAUAUGAUCACCUAACAUGAGGAUCACCCAUGUUCACAGUAGGAGAC
- apparent Kd (MS2 coat protein [2]; [9]): 130 nM
- apparent Kd (MS2 coat protein [2]; [10]): 89.5 nM

Sequence: AGUACCGUACGGAAAACAUGAGGAUCACCCAUGUCUAAUUAGAAGGAUAUGCUCUGUAAAUCGACGCAGAAGGUCAGCUAGAAU
- apparent Kd (MS2 coat protein [2]; [9]): 22.5 nM
- apparent Kd (MS2 coat protein [2]; [10]): 19 nM

Sequence: CGGUGGUGAGGAUAUCAAAUGUGGAAGGAGAAGACACCCAGUGAGAAGGCACAUGAGGAUCACCCAUGUACAGC
- apparent Kd (MS2 coat protein [2]; [7]): 10.7 nM
- apparent Kd (MS2 coat protein [2]; [8]): 6 nM

Sequence: CUAAGCUCGGACAAGGAUAUUAAUUACUAGACAUGAGGAUCACCCAUGUCAACAGACUGGAGGAUUAAGAAGGUGAUUGAAAACCC
- apparent Kd (MS2 coat protein [2]; [9]): 21.8 nM
- apparent Kd (MS2 coat protein [2]; [10]): 19.4 nM

Sequence: UUCGGCCUUUAGAAGGAUUGUAUACAUGAGGAUCACCCAUGUUGGUGAUACAGAUAUAUUCGGCAAUAGGAUAUAAGCAGGUGA
- apparent Kd (MS2 coat protein [2]; [7]): 826 nM
- apparent Kd (MS2 coat protein [2]; [8]): 598 nM

Sequence: UAGUAACAUGAGGAUCACCCAUGUCAGGAUAUGAGGUCUACGGCAUAAGCGAAUCGGGUCAGAAGGGACAUAAC
- apparent Kd (MS2 coat protein [2]; [7]): 20.4 nM
- apparent Kd (MS2 coat protein [2]; [8]): 16.9 nM

Sequence: UCGUUGGCACAGAAGGGACUCUCGAAGCAUGUGUCAGGAUAUGUGCGCUACAUGAGGAUCACCCAUGUCAAGACCUGGUUAGCA
- apparent Kd (MS2 coat protein [2]; [7]): 29.4 nM
- apparent Kd (MS2 coat protein [2]; [8]): 18.8 nM

Sequence: UUAAUCGUGCAUGAUACCAGUAUCCGUAGAUACAUGAGGAUCACCCAUGUCUGGUUGGAAUACCCUUGGCAGCAUGGGUUGAGGA
- apparent Kd (MS2 coat protein [2]; [3]): 242 nM
- apparent Kd (MS2 coat protein [2]; [4]): 249 nM

Sequence: AUAGCCAAACAAGGAUAUACGCGCGUCACAGAAAAUGGGACAUGAGGAUCACCCAUGUGGGAAGAGUAGAAGGUGUUUCCAGAU
- apparent Kd (MS2 coat protein [2]; [7]): 251 nM
- apparent Kd (MS2 coat protein [2]; [8]): 147 nM

Sequence: GGACAUUGUCCUAUUCACAUGAGGAUCACCCAUGUCACAACUAGAAGGGAGCGAUAACAAUUUCCUCAGGAUAUAGUUCGCGGC
- apparent Kd (MS2 coat protein [2]; [9]): 28.2 nM
- apparent Kd (MS2 coat protein [2]; [10]): 24.7 nM

Sequence: GUAUUACAUGAGGAUCACCCAUGUGCGCCGCGUCAAGGAUAUGUAUCGUACGUGUAGUAAACAGAAGGUGACGGAU
- apparent Kd (MS2 coat protein [2]; [9]): 170 nM
- apparent Kd (MS2 coat protein [2]; [10]): 71.2 nM

Sequence: AUUGUGAUAGCAGGAUAUUGUAUUGGUACAUGAGGAUCACCCAUGUUAAAAUCCUCUUGAUUUAGCAAGAAGGGCUCCAUGGCA
- apparent Kd (MS2 coat protein [2]; [7]): 21.8 nM
- apparent Kd (MS2 coat protein [2]; [8]): 18.3 nM

Sequence: UACCCUCGAGGAUAUUAGCUAGCGAACAUGAGGAUCACCCAUGUGCAUCUUCCCAGCCGUUAAGAAGGCGAUUACC
- apparent Kd (MS2 coat protein [2]; [7]): 93.1 nM
- apparent Kd (MS2 coat protein [2]; [8]): 79.2 nM
